# ChEMBL document CHEMBL1158394, “Diversity-oriented synthesis of furo[3,2-f]chromanes with antimycobacterial activity” (Eur J Med Chem, 2009)
# Activity calls are given as the source filed them. The rule behind the calls is not given here.
# Tests used:
# Vero = assay: Cytotoxicity against african green monkey Vero cells after 48 hrs by MTT assay; format: cell-based; conditions: Chlorocebus sabaeus
# How it was run: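 Vero cells seeded at 10⁵ cells/mL and preincubated 24 h at 37 °C, 5% CO₂; compounds added at various concentrations in 1% DMSO for 48 h; MTT (5 mg/mL solution) then added for 4 h at 37 °C; absorbance at 595 nm; 50% inhibitory concentration by curve fitting; duplicate in two independent experiments.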
# Escherichia coli [1] = assay: Antibacterial activity against Escherichia coli CIP188631 after 24 hrs by twofold serial dilution method; format: functional, organism-based
# How it was run: (§1)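 LB precultures grown 24 h, diluted 1/1000 and seeded; twofold serial drug dilutions in LB; 37 °C for 24 h; growth read as optical density at 595 nm; 90% inhibitory concentration obtained by curve fitting; tetracycline positive control; duplicate in two independent experiments.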
# [2] = test system: Mycobacterium tuberculosis; assay: Antimycobacterial activity against Mycobacterium tuberculosis H37Rv after 6 days by microdilution resazurin assay; format: functional; conditions: 144 h
# How it was run: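 The M. tuberculosis H37Rv inoculum is grown in Dubos medium with 10% ADC enrichment. DMSO drug stocks (50 mg/mL) are serially diluted twofold in 96-well plates, with DMSO and isoniazid controls. Plates are sealed and held at 37 °C for 6 days, then 0.01% resazurin is added for another 24 h. MIC95 is taken at >95% growth inhibition, in µg/mL. Duplicate runs in two independent experiments.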
# [3] = test system: Mycolicibacterium smegmatis; assay: Antimycobacterial activity against Mycobacterium smegmatis str. MC2 155 up to 100 ug/mL; format: functional, organism-based
# Staphylococcus aureus = assay: Antibacterial activity against Staphylococcus aureus ATCC 6538 after 24 hrs by twofold serial dilution method; format: functional; conditions: ATCC 6538, 24 h; how it was run: as §1
# Escherichia coli [4] = assay: Genotoxicity in Escherichia coli PQ37 assessed as DNA damage-induced beta-galactosidase release by SOS-chromotest; format: toxicity, organism-based
# How it was run: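 E. coli PQ37 carrying lacZ under control of the SOS gene sfiA; DNA damage induces β-galactosidase, detected by chromogenic reaction with X-gal; duplicate in two independent experiments.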
# Candida tropicalis = assay: Antifungal activity against Candida tropicalis ATCC 66029 after 24 hrs by disk diffusion method; format: functional, organism-based
# How it was run: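 Kirby–Bauer disk diffusion: C. tropicalis suspension spread on solid Sabouraud plates; 6 mm paper discs impregnated with serial dilutions in DMSO placed on plates; inhibition zone diameter measured after 24 h at 30 °C; itraconazole positive control; duplicate in two independent experiments.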
Structure (SMILES),IC50 (Vero) [µg/mL],Activity (Escherichia coli [1]),MIC95 [2] [µg/mL],Activity [3],MIC90 (Staphylococcus aureus) [µg/mL],Activity (Escherichia coli [4]),diameter of the inhibition zone (DIZ) (Candida tropicalis)
NNC(=O)c1ccncc1 [ISONIAZID],> 500,inactive,0.25,,,,
CC1(C)CCc2c(ccc3oc(-c4cccnc4)c(CCCO)c23)O1,> 25,inactive,5,,,,
Cc1c2c(c3cc(-c4ccccn4)oc3c1C)CCC(C)(C)O2,,inactive,100,,,,
CC(=O)OCCCc1c(Br)oc2ccc3c(c12)CCC(C)(C)O3,,inactive,,,,,
Cc1c2c(c3cc(Cc4cccs4)oc3c1C)CCC(C)(C)O2,,inactive,12.5,inactive,,,
Cc1c2c(c3cc(-c4cccnc4)oc3c1C)C(=O)CC(C)(C)O2,,inactive,> 10,,,,
Cc1c2c(c3cc(CCc4cccnc4)oc3c1C)CCC(C)(C)O2,7.3,inactive,5,,5,,
Cc1c(C)c2c(c(C)c1O)CC[C@@](C)(CCC[C@H](C)CCC[C@H](C)CCCC(C)C)O2 [ALPHA-TOCOPHEROL],,inactive,10,,,,
Cc1c2c(c3cc(-c4ccc(C#N)nc4)oc3c1C)CCC(C)(C)O2,,inactive,> 10,,,,
Cc1c2c(c3cc(Cc4ccc(Cl)cc4)oc3c1C)CCC(C)(C)O2,> 100,inactive,25,,,,
Cc1c2c(c3cc(CCC(=O)N4CCN(C)CC4)oc3c1C)CCC(C)(C)O2,,inactive,> 10,,,,
Cc1c2c(c3cc(/C=C/c4cccnc4)oc3c1C)CCC(C)(C)O2,> 100,inactive,5,,,,
Cc1c2c(c3cc(C4CCCO4)oc3c1C)CCC(C)(C)O2 (stereo unspecified),,inactive,> 10,,,,
Cc1c(-c2ccncc2)oc2ccc3c(c12)C=CC(C)(C)O3,12.8,inactive,5,,5,,
Cc1c2c(c3cc(-c4ccc(Cl)nc4)oc3c1C)CCC(C)(C)O2,,inactive,> 10,,,,
Cc1c2c(c3cc(CC#N)oc3c1C)CCC(C)(C)O2,,inactive,> 10,,,,
Cc1c2c(c3cc(Cc4cccnc4)oc3c1C)CCC(C)(C)O2,6.4,inactive,3,,5,,
Cc1c2c(c3cc(-c4ccc(-c5nn[nH]n5)nc4)oc3c1C)CCC(C)(C)O2,,inactive,10,,,,

Structure (SMILES),IC50 (Vero) [µg/mL],Activity (Escherichia coli [1]),MIC95 [2] [µg/mL],Activity [3],MIC90 (Staphylococcus aureus) [µg/mL],Activity (Escherichia coli [4]),diameter of the inhibition zone (DIZ) (Candida tropicalis)
Cc1c2c(c3cc(-c4cnccn4)oc3c1C)CCC(C)(C)O2,,inactive,10,,,,
Cc1c2c(c3cc(-c4ccncc4)oc3c1C)CCC(C)(C)O2,5.1,inactive,2.5,,,,
Cc1c(C)c2c(c(C)c1O)CCC(C)(C)O2 [APC-100],,inactive,10,,,,
CC1(C)CCc2c(ccc3oc4ccccc4c23)O1,100,inactive,10,,,,
CC(=O)OCCCc1c(-c2ccncc2)oc2ccc3c(c12)CCC(C)(C)O3,14.9,inactive,,,5,,
Cc1c2c(c3cc(-c4ccc[n+]([O-])c4)oc3c1C)CCC(C)(C)O2,5.6,inactive,5,,5,,
Cc1c2c(c3cc(-c4cccnc4)oc3c1C)CCC(C)(C)O2,,inactive,5,,,,
CC(=O)OCc1cc2c3c(c(C)c(C)c2o1)OC(C)(C)CC3,,inactive,10,,,,
CC1(C)C=Cc2c(ccc3oc(-c4ccncc4)cc23)O1,8.7,inactive,2.5,,5,,
CC(=O)OCCCc1c(-c2cccnc2)oc2ccc3c(c12)CCC(C)(C)O3,17.5,inactive,,,,,
Cc1c2c(c3cc(CCC(=O)N4CCOCC4)oc3c1C)CCC(C)(C)O2,,inactive,10,,,,
CC1(C)C=Cc2c(ccc3c2C2CCCOC2O3)O1 (stereo unspecified),,inactive,250,,,,
COC(=N)c1ccc(-c2cc3c4c(c(C)c(C)c3o2)OC(C)(C)CC4)cn1,3.6,inactive,0.6,,5,,
Cc1c2c(c3cc(-c4ccc(NCCCN(C)C)nc4)oc3c1C)CCC(C)(C)O2,1.6,inactive,3,,5,Toxic,Active
Cc1c2c(c3cc(CCC(=O)N4CCCC4)oc3c1C)CCC(C)(C)O2,,inactive,10,,,,
Cc1c2c(c3cc(-c4cccs4)oc3c1C)CCC(C)(C)O2,> 100,inactive,6.2,inactive,,,
CC1(C)CCc2c(ccc3oc(-c4ccncc4)c(CCCO)c23)O1,> 25,inactive,5,,,,
